# Bioassay records: PubChem BioAssay, several laboratories
# NS3 helicase inh: inhibitors of HCV NS3 helicase, primary screen, biochemical, Cy5 molecular beacon fluorescence | inhibition, % at 10.9 µM | NS3 helicase DNA unwinding | 290,000 tested, 0.56% active | AID 1800, 2009;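 active = inhibition above the mean of all tested compounds plus 3 SD, set per campaign, cut at about 35% in these data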;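 note: 0% = DMSO wells and 100% = thioflavine S control wells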
#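 Measured by: Cy5 fluorescence, 0 and 60 min reads / Assay system: NS3 helicase fragment of HCV / Control set: low DMSO, high thioflavine S at 110 µM / Times: 1 h reaction at 25 °C, ATP-initiated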
# pCIP destab: p/CIP-EGFP fusion destabilizers, primary screen, fluorescence, F442A cells. AID 1984, 2009. decrease of EGFP signal, % at 10 µM. 290,000 tested, 0.01% active. 16 h;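 active = EGFP signal decrease of at least 30% at 10 µM or well 3 SD below plate mean, unless failing retest; inactive = the rest, including hits failing retest or dose response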
# Target sequence (Q05BA5 1-1403): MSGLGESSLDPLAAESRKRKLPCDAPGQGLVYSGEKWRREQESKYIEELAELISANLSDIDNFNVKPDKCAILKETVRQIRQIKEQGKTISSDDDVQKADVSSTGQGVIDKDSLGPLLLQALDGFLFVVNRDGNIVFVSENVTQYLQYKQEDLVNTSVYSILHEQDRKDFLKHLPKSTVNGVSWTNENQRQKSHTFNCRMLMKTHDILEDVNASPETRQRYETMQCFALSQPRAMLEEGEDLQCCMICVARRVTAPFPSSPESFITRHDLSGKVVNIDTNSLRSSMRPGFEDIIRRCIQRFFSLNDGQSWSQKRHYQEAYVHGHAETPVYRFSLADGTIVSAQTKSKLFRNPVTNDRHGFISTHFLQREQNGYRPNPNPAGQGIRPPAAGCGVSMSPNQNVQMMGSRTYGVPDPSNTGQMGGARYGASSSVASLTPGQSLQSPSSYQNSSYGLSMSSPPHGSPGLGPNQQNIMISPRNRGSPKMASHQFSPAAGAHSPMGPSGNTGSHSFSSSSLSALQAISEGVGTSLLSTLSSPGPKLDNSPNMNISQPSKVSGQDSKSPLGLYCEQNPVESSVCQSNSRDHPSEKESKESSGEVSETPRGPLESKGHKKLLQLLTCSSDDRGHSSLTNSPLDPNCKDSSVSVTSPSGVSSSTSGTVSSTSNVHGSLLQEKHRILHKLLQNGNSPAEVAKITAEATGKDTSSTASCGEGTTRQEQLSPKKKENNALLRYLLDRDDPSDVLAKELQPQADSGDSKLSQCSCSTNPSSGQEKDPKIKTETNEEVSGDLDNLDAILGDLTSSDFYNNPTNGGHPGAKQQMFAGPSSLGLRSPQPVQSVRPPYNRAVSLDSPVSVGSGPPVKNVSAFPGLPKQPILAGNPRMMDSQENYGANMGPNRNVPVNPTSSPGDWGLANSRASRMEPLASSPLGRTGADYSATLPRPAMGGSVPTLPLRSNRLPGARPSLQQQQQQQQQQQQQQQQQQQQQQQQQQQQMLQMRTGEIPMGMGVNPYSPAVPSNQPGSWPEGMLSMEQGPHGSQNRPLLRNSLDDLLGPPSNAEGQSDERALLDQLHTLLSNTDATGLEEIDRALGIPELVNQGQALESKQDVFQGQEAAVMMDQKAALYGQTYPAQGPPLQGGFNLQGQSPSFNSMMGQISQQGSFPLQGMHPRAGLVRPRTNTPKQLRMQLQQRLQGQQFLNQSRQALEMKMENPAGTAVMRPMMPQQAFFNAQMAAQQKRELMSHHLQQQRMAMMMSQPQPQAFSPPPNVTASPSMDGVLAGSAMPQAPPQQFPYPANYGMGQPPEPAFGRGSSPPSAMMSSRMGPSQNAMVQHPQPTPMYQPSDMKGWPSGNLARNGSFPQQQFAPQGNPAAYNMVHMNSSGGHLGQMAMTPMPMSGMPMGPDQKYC
# HCV core dimer: inhibitors of HCV core protein dimerization, primary screen, biochemical, TR-FRET, high-throughput | TR-FRET GST/Flag-core106 dimerization, 1536-well | inhibition, % at 5 µM | 300,000 tested, 0.33% active | AID 1899, 2009;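 active = inhibition above the mean of all tested compounds plus 3 SD, set per screening campaign, cut at about 45% in these data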
#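 Assay system – GST-tagged and Flag-tagged HCV core protein residues 1-106 · Quantity – core106 proteins, GST 13.5 nM and Flag 17 nM · Benchmarks – unlabelled core106 and no-GST-core106 wells · Read-out basis – percent inhibition of core106 dimerization signal · Detection – time-resolved FRET, ex 340 nm, em 617 and 671 nm · Schedule – 4 h at 22.5 °C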
# GPR7 antag: GPR7 receptor antagonists, primary screen, cell-based, fluorescence, single concentration; Neuropeptides B/W receptor type 1 (Homo sapiens), P48145; GPR7-expressing cells, fluorescence antagonist assay; inhibition, % at 4.4 µM; 290,000 tested, 1.1% active; AID 1861, 2009; in the data active = inhibition above about 16%, passing the limit was not always enough;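 note: cells stimulated with the agonist NPW; 0% = agonist with vehicle and 100% = vehicle without agonist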
# DNA FID counter: compounds displacing fluorescent DNA intercalator, primary screen, artefact control for HCV NS3 helicase inhibitor project, biochemical, FID fluorescence | inhibition, % at 7.9 µM | DNA fluorescent intercalator displacement | AID 1845, 2009 | 290,000 tested, 0.17% active; in the data active = inhibition above about 37%;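 note: 0% = vehicle and 100% = reference compound; higher means more ethidium bromide displaced from hairpin DNA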
# Starred values were filed as active, the others as inactive; . = not tested or not shown. This is a sample that favours compounds with a hit; in the whole collection about 1.9% have one here.
SMILES,NS3 helicase inh,pCIP destab,HCV core dimer,GPR7 antag,DNA FID counter
COc1ccccc1CNC(=O)COC(=O)/C=C/c1cccs1,3,-23,3,19*,-10
CCOC(=O)CSc1nc(N)c(C#N)c(-c2ccc(OC)cc2)c1C#N,-11,-2,16,0,-4
COc1ccc2c(c1)CCc1c(C(=O)Nc3c(C)nn(Cc4ccccc4)c3C)noc1-2,1,2,12,-1,-29
CC(=O)NNC(=S)NC(=O)C(c1ccccc1)c1ccccc1,12,-16,0,-2,-5
CCOc1cc(C(=O)OCC(=O)NCc2ccco2)cc(OCC)c1OCC,25,-12,52*,-15,-23
C#CCOCCOCCOCCNc1nc(N2CCN(C(=O)[C@H](CCCCN)n3cc([C@@H](N)C(C)CC)nn3)CC2)nc(N2CCN(C(=O)[C@H](Cc3cc4ccccc4[nH]3)n3cc([C@@H](N)CC(C)C)nn3)CC2)n1 (some centres not stated),-49,5,-23,9,48*
COc1ccc(Cc2nnc(NC(=O)Cc3cccs3)s2)cc1OC,4,2,74*,-12,-13
C[C@H](NCc1c[nH]c2ccccc12)c1ccccc1,-14,0,-1,6,5
Cc1ccc(N/C(N)=N/c2nc(C)cc(N3CCCCC3)n2)c(C)c1,-47,15,-1,27*,15
O=C(CSc1cccc(C(F)(F)F)c1)NC(=O)NCc1ccco1,12,-19,51*,0,-11
COC(=O)C[C@H]1c2cc(C(F)(F)F)ccc2S(=O)(=O)N1C1CCCC1,.,.,-4,.,.
CCOC(=O)c1ccc(NC(=O)c2ccc(C)c(S(=O)(=O)N3CCOCC3)c2)cc1,-8,-8,4,23,-18
OC(COc1ccc(OCC(O)CN2CCCCC2)cc1)CN1CCCCC1 (configuration not stated),11,4,-3,-3,14
O=C(Nc1ccc(Cl)cc1)C1C2CCCCC21 (configuration not stated),9,3,-3,23,-7
Cc1ccsc1/C=C/C1=Cc2c(sc(NC(=O)CSc3n[nH]c(N)n3)c2C#N)C(C)(C)C1,16,-15,77*,-7,-16
Cc1c(/C=N/NC(=O)c2ccc(O)cc2)c2ccccn2c1C(=O)c1ccc(F)cc1,12,-3,0,20*,-6
Fc1ccc(-[n+]2nc(Nc3ccccc3)sc2-c2c3ccccc3cc3ccccc23)cc1,-118,-11,-4,17,28
C/C(=N/NC(=O)c1ccco1)c1ccc(NC(=O)c2ccc(F)cc2)cc1,0,-18,-16,-4,-4
Cc1ccc(C)c(CN2C(=O)C3CCCN3c3ccc(S(=O)(=O)N4CCOCC4)cc32)c1 (configuration not stated),0,-5,51*,-7,-14
COc1cccc(-c2c(NC(=O)c3ccco3)oc3ccccc3c2=O)c1,12,-10,-6,-5,-16
O=C(CC1CCCC1)Nc1ccc2c(c1)CCC2,39*,-3,-2,-3,-5
COc1cc(/C=N/NC(=O)c2ccc(COc3ccccc3Cl)o2)cc(Br)c1O,-2,-15,-2,30*,-20
Cc1ccc(NC(=O)CN2C(=O)NC3(CCCC3)C2=O)c(Cl)c1,12,-12,-3,9,-4
Cc1ccc(NC(=O)CN(C)C(=O)c2cc(-c3ccco3)nc3ccccc23)cc1,.,.,65*,.,.
Cc1nc(C)c(C(=O)N(c2ccccc2F)C(C(=O)NCC2CCCO2)c2ccccc2)s1 (configuration not stated),2,-14,-13,-8,-51
SMILES,NS3 helicase inh,pCIP destab,HCV core dimer,GPR7 antag,DNA FID counter
CCNS(=O)(=O)c1ccc(CCC(N)=O)cc1,2,-8,-3,19*,-2
O=C(/C=C/c1cn(-c2ccccc2)nc1-c1cccnc1)c1ccco1,-7,-4,62*,-12,-19
O=C(O)Cc1sc(NC2CCCCC2)nc1-c1ccc(Cl)cc1,18,-29,-12,19,-27
CCCCOc1ccc(Br)cc1CSC(=N)N,-39,4,.,75*,11
O=S(=O)(c1cnc(Cl)c(Cl)c1)N1CCc2ccccc21,24,-11,0,14,-8
Cc1ccc(NC(=S)NNS(=O)(=O)c2ccc3ccccc3c2)cc1Cl,11,7,5,-15,-4
Cc1cccc2sc(N(CCCN(C)C)C(=O)c3ccc(C(=O)c4ccccc4)cc3)nc12,-76,5,-12,16,38*
O=C1Nc2ccccc2/C1=C/c1cnc(-c2ccccc2)[nH]1,-11,-50,48*,1,-14
CN(C)CCOC(C1CCCCC1)C1CCCCC1,-12,-7,-10,34*,12
O=C(NCc1ccco1)C(c1ccco1)N(C(=O)Cn1nnc2ccccc21)c1ccc2c(c1)CCC2 (configuration not stated),16,.,50*,-3,-41
CCOC(=O)C1(Cc2ccccc2)CCN(Cc2cn(CC(=O)OC)c3ccccc23)CC1,-49,-15,-5,32*,31
c1ccc(-c2nc(NCCCn3ccnc3)c3ccccc3n2)cc1,25,-3,1,-3,66*
COc1cccc(OC)c1OCCCOc1ccc([N+](=O)[O-])cc1Cl,-10,5,-5,17*,-4
Cc1ccc(-n2c(Cl)c(Cl)nc(Cl)c2=O)cc1,-3,-6,3,52*,2
Cc1csc(NC(=O)C2CCCO2)n1 (configuration not stated),-2,-2,-4,14*,4
CC1CCN(C(=O)CN(c2ccccc2)S(=O)(=O)N(C)C)CC1,0,-3,1,21*,-12
Cc1ccc(CNCC2CCCO2)o1 (configuration not stated),11,-13,0,19*,-2
C#CCOCCOCCOCCNc1nc(N2CCN(C(=O)[C@H]([C@@H](C)CC)n3cc([C@@H](N)Cc4ccc(O)cc4)nn3)CC2)nc(N2CCN(C(=O)[C@H](Cc3ccc(O)cc3)n3cc([C@@H](N)CC(C)C)nn3)CC2)n1,-58,-7,1,-14,36
COc1ccc(C2C(C#N)=C(N)SC(N)=C2C#N)cc1OC,1,0,61*,-6,-7
CCC(C)[C@H](NC(=O)NCc1ccc(S(N)(=O)=O)cc1)C(=O)O (some centres not stated),-12,-2,-6,-9,-2
COC/C=C/C1=CC2=CC(=O)C(C)(O)C(=O)C2=CO1 (configuration not stated),.,.,58*,.,.
COc1cc(OC)cc(N2CCN(S(=O)(=O)c3ccc(-n4cnnn4)cc3)CC2)c1,-3,-3,2,-22,-9
COc1ccc(OC)c(NC(=O)COC(=O)c2cc3c(s2)CCC3)c1,21,7,77*,4,-12
O=C(NCc1cccc(CNC(=O)c2ccco2)c1)c1ccco1,-12,-8,-1,-11,-1
